Compound activity as filed in PubChem BioAssay.
In the library only some 1.8% were active in any assay of this set; here they are far more common.
STAT3 inh – inhibitors of IL-6 induced STAT3 signaling; actives 0.89% (n = 190,000); U3A cells, IL-6 STAT3-luciferase reporter, luminescence; host cell line lacks STAT1; inhibition, % at 5.5 µM;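 active = inhibition above the mean inhibition across all screened compounds plus 3 SD, cut at about 44% in these data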;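 also: 0% = DMSO only wells and 100% = 100 µM nifuroxazide control wells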
STAT1 inh – inhibitors of IFN-gamma induced STAT1 signaling. actives 0.35% (n = 200,000). NIH 3T3 STAT1-luciferase reporter, luminescence. AID 920. inhibition, % at 5.5 µM;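 active = inhibition above a set limit, the mean inhibition across all tested compounds plus 3 SD, cut at about 34% in these data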;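 also: 0% = IFN-gamma with DMSO and 100% = IFN-gamma with 300 µM nifuroxazide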
STAT3 activator – activators of IL-6 induced STAT3 signaling; activation (% of control), % at 5.6 µM; actives 0.91% (n = 190,000); U3A cells, IL-6 STAT3-luciferase reporter, luminescence; 100% = signal with IL-6 EC80 alone;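 active = activation above the screen-wide mean of compound activation plus 3 SD, cut at about 130% in these data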;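 also: 0% = background luminescence of wells with medium and substrate only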
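Test system: Human STAT1-deficient U3A cells with stable STAT3-luciferase reporter | Also added: Interleukin-6, 33 ng/mL | Timing: Compound pre-incubation 1 h before IL-6, then 6 h stimulation at 37 °C | Technique: Luciferase reporter luminescence | Read-out: Percent of IL-6-only median luminescence | Benchmarks: IL-6-only wells as 100% reference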
C8 TRAIL sens – caspase-8 TRAIL sensitization | NB7+C8 cells + TRAIL, ATPlite viability luminescence | inhibition (viability loss, TRAIL sensitization), % at 10 µM | actives 1% (n = 360,000);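 active = compounds causing at least 50% loss of cell viability in the single-dose screen, relative to plate controls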
PPC-1+TRAIL kill – kills PPC-1 cancer cells in the presence of TRAIL; PPC-1 cells + TRAIL, ATPLite viability luminescence; cell killing (% activity), % at 4 µM or 5 µM; actives 0.41% (n = 220,000);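 active = cell killing above 50% in the first pass at 4 µM, then a duplicate retest at 5 µM averaging 50% or more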;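 also: plate controls were cells with TRAIL plus DMSO for no effect and medium-only wells lacking cells for full effect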
The depositor's hits bear a star.

How did COc1cc(SC)ccc1C(=O)NNC(=O)c1cc(C)oc1C do in these assays?
C8 TRAIL sens: 69*

How did COC(=O)c1ccc2nc(NC(=O)C(C)C)sc2c1 do in these assays?
STAT3 inh: 32; STAT1 inh: -37; STAT3 activator: 75; C8 TRAIL sens: 25; PPC-1+TRAIL kill: 31

What do the screens show for `O=C(CSc1nnc(NC(=O)c2ccc(F)cc2)s1)NC1CCCC1`?
C8 TRAIL sens: 63*

What do the screens show for `O=C(Cn1cnc([N+](=O)[O-])n1)N/N=C/c1ccc(O)cc1O`?
STAT3 inh: 11; STAT1 inh: -4; STAT3 activator: 100; C8 TRAIL sens: 52*; PPC-1+TRAIL kill: 7

How did COc1ccc(-c2nnc3ccc(SCC(=O)Nc4nccs4)nn23)cc1OC do in these assays?
STAT3 inh: 3; STAT1 inh: -1; STAT3 activator: 99; C8 TRAIL sens: -2; PPC-1+TRAIL kill: -22

How did COC(=O)C(Sc1nc(C)cc(C)c1C#N)c1ccccc1 (stereo not given) do in these assays?
STAT3 inh: 17; STAT1 inh: 1; STAT3 activator: 94; C8 TRAIL sens: -20; PPC-1+TRAIL kill: -3

How did Cc1nn(-c2ccccc2)c2nc(C(F)F)cc(C(F)F)c12 do in these assays?
C8 TRAIL sens: -16

How did O=c1c2[nH]c3ccc(F)cc3c2ncn1C1CCCCC1 do in these assays?
STAT3 inh: 13; STAT1 inh: -12; STAT3 activator: 96; C8 TRAIL sens: 51*; PPC-1+TRAIL kill: 14

Results for COc1cc(/C=C(\C#N)c2nc3ccccc3[nH]2)cc(OC)c1O ?
STAT3 inh: 22; STAT1 inh: -28; STAT3 activator: 84; C8 TRAIL sens: -1; PPC-1+TRAIL kill: -8

Results for COC(=O)c1ccc(NC(=O)c2ccccc2C(=O)Nc2ccc(C(=O)OC)cc2)cc1 ?
C8 TRAIL sens: 24

Results for CCOC(=O)/C(C#N)=C/c1c[nH]c2ccccc12 ?
STAT3 inh: -34; STAT1 inh: -20; STAT3 activator: 129; C8 TRAIL sens: -11; PPC-1+TRAIL kill: 5

Results for CN(C)S(=O)(=O)c1cccc(NC(=O)c2cccc(S(=O)(=O)N3CCc4ccccc43)c2)c1 ?
C8 TRAIL sens: 24

Results for O=C(/C=C/c1ccccc1O)c1ccc(Cl)cc1 ?
STAT3 inh: -34; STAT1 inh: 6; STAT3 activator: 135*; C8 TRAIL sens: -3; PPC-1+TRAIL kill: 14

How did CCOC(=O)c1c(O)c2ccccc2n(CC)c1=O do in these assays?
STAT3 inh: -2; STAT1 inh: -8; STAT3 activator: 103; C8 TRAIL sens: 3; PPC-1+TRAIL kill: 9

How did O=C1c2ccccc2/C(=C\C#Cc2ccccn2)N1c1ccccc1 do in these assays?
C8 TRAIL sens: 74*

What do the screens show for `CC(C)(C)c1cc[n+](C2=C([O-])c3ccccc3C(=O)/C2=N\S(=O)(=O)c2cccs2)cc1`?
C8 TRAIL sens: 54*; PPC-1+TRAIL kill: 14

Results for Cc1ccccc1Nc1nn2c(=O)c3ccccc3nc2s1 ?
STAT3 inh: 8; STAT1 inh: -41; STAT3 activator: 95; C8 TRAIL sens: 50*; PPC-1+TRAIL kill: 41

How did C=CCOc1ccc(C2C(C(=O)c3cccs3)=C(O)C(=O)N2c2nnc(C)s2)cc1 (stereo not given) do in these assays?
STAT3 inh: 2; STAT1 inh: -2; STAT3 activator: 98; C8 TRAIL sens: -3

Results for CCC(C)(C)C1CCc2c(sc(NC(=O)c3cccs3)c2C(N)=O)C1 (stereo not given) ?
STAT3 inh: 10; STAT1 inh: 16; STAT3 activator: 93; C8 TRAIL sens: 11; PPC-1+TRAIL kill: 30

How did CC(=O)Nc1ccc(N(C(=O)c2ccco2)C(C(=O)NC2CCCC2)c2ccncc2)cc1 (stereo not given) do in these assays?
C8 TRAIL sens: -21

How did COc1ccccc1C=C1CCc2ccccc2C1=O do in these assays?
C8 TRAIL sens: 77*

How did Cc1noc(C)c1S(=O)(=O)N(C)C[C@H]1Oc2ccc(NS(=O)(=O)c3ccccc3)cc2C(=O)N([C@H](C)CO)C[C@@H]1C do in these assays?
C8 TRAIL sens: -7

Results for CCc1nnc(NS(=O)(=O)c2ccc(N=Cc3c(C)[nH]n(-c4ccc(C)c(C)c4)c3=O)cc2)s1 ?
STAT3 inh: 2; STAT1 inh: -12; STAT3 activator: 101; C8 TRAIL sens: 56*; PPC-1+TRAIL kill: 44

Results for C#CCN1CCc2onc(-c3ccccc3OC)c2C1=O ?
C8 TRAIL sens: -1

What do the screens show for `C=C1C(=O)C23C(O)C1CCC2C12CCCC(C)(COC(C)=O)C1C(O)C3(O)OC2` (stereo not given)?
C8 TRAIL sens: 74*

Results for Cc1ccc2nc(-c3ccc(-c4ccccn4)s3)cn2c1 ?
C8 TRAIL sens: 34; PPC-1+TRAIL kill: 48

How did Cc1nc([N+](=O)[O-])cn1Cc1cccc2ccccc12 do in these assays?
C8 TRAIL sens: 0

How did O=C(O)c1cccc(NC(=O)c2ccc3c(c2)C(=O)N(CC2CCCO2)C3=O)c1 (stereo not given) do in these assays?
STAT3 inh: 30; STAT1 inh: 37*; STAT3 activator: 75; C8 TRAIL sens: 16; PPC-1+TRAIL kill: 4

What do the screens show for `CC(C)c1ccc(-n2c(-c3ccccc3)c[n+]3c2CCc2ccccc2-3)cc1`?
STAT3 inh: 80*; STAT1 inh: 40*; STAT3 activator: 35; C8 TRAIL sens: 53*; PPC-1+TRAIL kill: 48

What do the screens show for `O=C(Nc1ccccc1)c1cc(S(=O)(=O)NCc2ccncc2)ccc1Cl`?
C8 TRAIL sens: 18

Results for COc1ccc(-c2ccc(SCC(=O)Nc3nccs3)nn2)cc1OC ?
STAT3 inh: -42; STAT1 inh: -9; STAT3 activator: 135*; C8 TRAIL sens: -1; PPC-1+TRAIL kill: 34

What do the screens show for `Fc1ccccc1N1CCN(c2ncnc3nc[nH]c23)CC1`?
C8 TRAIL sens: 8; PPC-1+TRAIL kill: -24

How did Cc1scc(C(=O)N/N=C/c2ccsc2)c1C do in these assays?
STAT3 inh: 7; STAT1 inh: -43; STAT3 activator: 93; C8 TRAIL sens: 62*; PPC-1+TRAIL kill: 54*

How did O=C(COC(=O)/C=C/c1ccc(OC(F)F)cc1)NC1CCCC1 do in these assays?
C8 TRAIL sens: 3

What do the screens show for `CCCc1nnc(NC(=O)c2nc(S(=O)(=O)Cc3ccc(C)cc3)ncc2Cl)s1`?
C8 TRAIL sens: 25

What do the screens show for `CC(=O)Oc1c(S(=O)(=O)c2ccc(C)cc2)c(C)nn1C(C)(C)C`?
STAT3 inh: -22; STAT1 inh: -1; STAT3 activator: 121; C8 TRAIL sens: 12; PPC-1+TRAIL kill: 21

How did CCCc1ccc(-c2cc(C(=O)N3CCN(c4ccccn4)CC3)c3ccccc3n2)cc1 do in these assays?
C8 TRAIL sens: 91*

How did COc1ccc(-c2cn3cc(C(F)(F)F)cc(Cl)c3n2)cc1 do in these assays?
STAT3 inh: -67; STAT1 inh: -58; STAT3 activator: 161*; C8 TRAIL sens: 39; PPC-1+TRAIL kill: 28

What do the screens show for `CC(=O)Oc1[nH]c(=O)c2cccc3c2c1CCC3`?
C8 TRAIL sens: 9

What do the screens show for `CCCc1cc2c(=O)c(-c3ccc4c(c3)OCCO4)coc2cc1OC(=O)c1ccco1`?
STAT3 inh: 5; STAT1 inh: 1; STAT3 activator: 99; C8 TRAIL sens: 56*; PPC-1+TRAIL kill: 35
